Columns and labels:
[1] = target: T1, Ectonucleotide pyrophosphatase/phosphodiesterase family member 1 (Homo sapiens) (UniProt P22413); experiment: Inhibition of NPP1 in human HTB-85 cells assessed as production of p-nitrophenol using pnp-TMP at 100 uM measured after 20 mins by spectrophotometry; type: cell-based
T1 sequence (whole entry): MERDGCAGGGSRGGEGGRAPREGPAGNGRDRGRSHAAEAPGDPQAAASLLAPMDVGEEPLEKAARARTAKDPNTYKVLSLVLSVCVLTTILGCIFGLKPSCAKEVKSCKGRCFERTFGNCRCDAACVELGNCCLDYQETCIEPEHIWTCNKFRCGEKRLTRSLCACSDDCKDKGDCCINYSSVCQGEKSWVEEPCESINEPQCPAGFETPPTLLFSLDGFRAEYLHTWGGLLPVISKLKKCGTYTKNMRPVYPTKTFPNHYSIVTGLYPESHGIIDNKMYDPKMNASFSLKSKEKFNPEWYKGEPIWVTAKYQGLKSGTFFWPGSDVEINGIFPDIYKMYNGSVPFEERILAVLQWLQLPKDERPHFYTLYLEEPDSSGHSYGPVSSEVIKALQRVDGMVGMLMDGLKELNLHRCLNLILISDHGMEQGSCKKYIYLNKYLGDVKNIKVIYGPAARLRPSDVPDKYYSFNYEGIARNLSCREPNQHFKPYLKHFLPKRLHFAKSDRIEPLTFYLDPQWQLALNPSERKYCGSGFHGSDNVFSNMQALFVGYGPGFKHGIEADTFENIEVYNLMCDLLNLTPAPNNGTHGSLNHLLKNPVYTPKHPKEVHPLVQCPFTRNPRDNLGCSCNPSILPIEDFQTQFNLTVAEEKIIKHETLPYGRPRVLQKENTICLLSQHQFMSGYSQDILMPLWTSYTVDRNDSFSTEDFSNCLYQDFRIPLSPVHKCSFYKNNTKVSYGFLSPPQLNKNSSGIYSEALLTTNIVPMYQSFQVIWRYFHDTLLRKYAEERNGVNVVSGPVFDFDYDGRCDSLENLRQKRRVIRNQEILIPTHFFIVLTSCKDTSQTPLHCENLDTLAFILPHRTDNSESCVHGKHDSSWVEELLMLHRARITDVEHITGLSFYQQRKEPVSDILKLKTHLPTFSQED
Method in brief: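 Intact osteocarcinoma HTB85 (SaOS-2) cells in 24-well plates, 0.5 mL incubation mixture, analogue and pnp-TMP each at 100 μM. After 20 min an aliquot was read for p-nitrophenol at 410 nm. Substrate alone set as 100%. Mean ± SD of three experiments in triplicate.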

[2] = target: T2, Ectonucleoside triphosphate diphosphohydrolase 8 (Homo sapiens) (UniProt Q5MY95); experiment: Inhibition of human NTPDase8 assessed as amount of inorganic phosphate released using ATP as the substrate preincubated at 100 uM for 3 mins before substrate addition after 15 mins by malachite green reagent method
T2 sequence (whole entry): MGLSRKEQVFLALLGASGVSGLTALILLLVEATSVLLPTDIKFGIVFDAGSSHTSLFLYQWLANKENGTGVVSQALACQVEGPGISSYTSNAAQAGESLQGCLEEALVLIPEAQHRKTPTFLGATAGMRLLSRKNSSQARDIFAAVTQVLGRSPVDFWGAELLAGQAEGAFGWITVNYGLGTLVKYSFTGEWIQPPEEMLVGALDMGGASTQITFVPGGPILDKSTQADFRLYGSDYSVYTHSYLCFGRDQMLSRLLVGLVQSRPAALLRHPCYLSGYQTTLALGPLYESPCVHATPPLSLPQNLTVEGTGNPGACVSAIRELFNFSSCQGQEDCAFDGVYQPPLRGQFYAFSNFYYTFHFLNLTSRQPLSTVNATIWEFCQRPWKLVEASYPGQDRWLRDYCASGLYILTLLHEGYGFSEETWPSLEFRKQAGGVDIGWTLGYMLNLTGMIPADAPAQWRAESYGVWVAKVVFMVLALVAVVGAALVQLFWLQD
Method in brief: (§1)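 Crude extracts of COS-7 cells transiently transfected with human NTPDase1, -2, -3 or -8, preincubated 3 min at 37 °C in Tris-Ringer medium pH 7.4 with analogue (final 100 μM). Started with 100 μM ATP, stopped after 15 min with malachite green; released Pi read at 630 nm. ATP alone set as 100%. Mean ± SD of 3−6 experiments in triplicate.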

[3] = target: T3, Ectonucleoside triphosphate diphosphohydrolase 3 (Homo sapiens) (UniProt O75355); experiment: Inhibition of human NTPDase3 assessed as amount of inorganic phosphate released using ATP as the substrate preincubated at 100 uM for 3 mins before substrate addition after 15 mins by malachite green reagent method; method in brief: as §1
T3 sequence (whole entry): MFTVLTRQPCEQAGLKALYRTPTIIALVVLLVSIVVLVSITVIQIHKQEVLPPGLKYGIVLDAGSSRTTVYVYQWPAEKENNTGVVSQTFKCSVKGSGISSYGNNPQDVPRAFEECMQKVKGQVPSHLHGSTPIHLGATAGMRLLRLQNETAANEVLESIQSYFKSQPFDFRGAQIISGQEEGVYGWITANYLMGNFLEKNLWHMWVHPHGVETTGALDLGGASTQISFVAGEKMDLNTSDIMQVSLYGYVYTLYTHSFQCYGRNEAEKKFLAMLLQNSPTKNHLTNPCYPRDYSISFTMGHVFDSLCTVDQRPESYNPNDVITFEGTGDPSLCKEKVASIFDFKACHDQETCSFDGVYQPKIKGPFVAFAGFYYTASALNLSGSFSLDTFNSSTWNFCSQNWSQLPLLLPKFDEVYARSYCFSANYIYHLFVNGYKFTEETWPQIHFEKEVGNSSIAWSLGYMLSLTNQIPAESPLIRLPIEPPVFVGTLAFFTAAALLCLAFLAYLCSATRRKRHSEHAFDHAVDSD

[4] = target: T4, Ectonucleotide pyrophosphatase/phosphodiesterase family member 1 (Homo sapiens, UniProt P22413); experiment: Mixed type inhibition of human NPP1 expressed in COS7 cells assessed as production of p-nitrophenol using pnp-TMP as the substrate preincubated for 3 mins before substrate addition measured after 15 mins by Dixon/Cornish Bowden method; type: cell-based, COS-7; settings: read-out: Ki(app)
T4 sequence (P22413 whole entry): T1 sequence (whole entry)
Method in brief: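 Crude protein extract from COS-7 cells transiently transfected with human NPP1 (sonicated, debris cleared at 300g), preincubated 3 min at 37 °C with inhibitor (0, 25, 50, 100 μM) in 1 mM CaCl2, 140 mM NaCl, 5 mM KCl, 50 mM Tris pH 8.5. pnp-TMP (25, 50, 100 μM) added; p-nitrophenol read at 410 nm after 15 min. Ki,app and inhibition type from Dixon and Cornish-Bowden plots, three independent experiments.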

SMILES | inhibition [1] [%] | inhibition [2] [%] | inhibition [3] [%] | Ki [4] [µM]
B[P@@](=O)(OC[C@H]1O[C@@H](n2cnc3c(N)nc(SC)nc32)[C@H](O)[C@@H]1O)OP(=O)(O)C(F)(F)P(=O)(O)O |  | 30 |  | 
CSc1nc(N)c2ncn([C@@H]3O[C@H](COP(=O)(O)C(F)(F)P(=O)(O)O)[C@@H](O)[C@H]3O)c2n1 | 41 | < 18 | < 18 | 26
B[P@](=O)(OC[C@H]1O[C@@H](n2cnc3c(N)ncnc32)[C@H](O)[C@@H]1O)OP(=O)(O)CP(=O)(O)O | 41 | < 18 | < 18 | 7

More lines, in order of falling Ki [4], values ahead:

inhibition [1] [%] | inhibition [2] [%] | inhibition [3] [%] | Ki [4] [µM] | SMILES
90 | < 18 | < 18 | 56 | B[P@](=O)(OC[C@H]1O[C@@H](n2cnc3c(N)nc(SC)nc32)[C@H](O)[C@@H]1O)OP(=O)(O)CP(=O)(O)O
90 | < 18 | < 18 | 0.5 | B[P@@](=O)(OC[C@H]1O[C@@H](n2cnc3c(N)ncnc32)[C@H](O)[C@@H]1O)OP(=O)(O)CP(=O)(O)O
